# Values without a mark were called inactive.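 How the source made its calls: active means peak inhibition of the KCNQ2 potassium channel above 30% at some tested dose, plus a fitted dose response curve; inactive means no inhibition at any dose, or no curve.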
# Biological target: Potassium voltage-gated channel subfamily KQT member 2 (Rattus norvegicus) (UniProt O88943)
# Experiment: KCNQ2 channel inhibition, SAR follow-up, selectivity assay for KCNK9 inhibitor project, cell-based, FluxOR thallium flux, concentration-response (AID 623886)
# Conditions: KCNQ2 cell line, FluxOR thallium flux fluorescence; series mostly up to 30 µM; thallium flux ratio, lower = inhibition: at the top concentration
# Procedure, shortened: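 Material: CHO cells expressing KCNQ2 potassium channel | Also added: K2SO4/Tl2SO4 stimulus (5x stock 25 mM, 7 mM) | Replication: Duplicate or more | Timing: FluxOR dye loading 90 min, compound pre-exposure 20 min, both room temperature | Measure: Fluorescence range-to-baseline ratio | Measured by: Kinetic thallium-sensitive dye fluorescence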
# Sequence of Potassium voltage-gated channel subfamily KQT member 2 (Rattus norvegicus) (O88943 whole entry, looked up): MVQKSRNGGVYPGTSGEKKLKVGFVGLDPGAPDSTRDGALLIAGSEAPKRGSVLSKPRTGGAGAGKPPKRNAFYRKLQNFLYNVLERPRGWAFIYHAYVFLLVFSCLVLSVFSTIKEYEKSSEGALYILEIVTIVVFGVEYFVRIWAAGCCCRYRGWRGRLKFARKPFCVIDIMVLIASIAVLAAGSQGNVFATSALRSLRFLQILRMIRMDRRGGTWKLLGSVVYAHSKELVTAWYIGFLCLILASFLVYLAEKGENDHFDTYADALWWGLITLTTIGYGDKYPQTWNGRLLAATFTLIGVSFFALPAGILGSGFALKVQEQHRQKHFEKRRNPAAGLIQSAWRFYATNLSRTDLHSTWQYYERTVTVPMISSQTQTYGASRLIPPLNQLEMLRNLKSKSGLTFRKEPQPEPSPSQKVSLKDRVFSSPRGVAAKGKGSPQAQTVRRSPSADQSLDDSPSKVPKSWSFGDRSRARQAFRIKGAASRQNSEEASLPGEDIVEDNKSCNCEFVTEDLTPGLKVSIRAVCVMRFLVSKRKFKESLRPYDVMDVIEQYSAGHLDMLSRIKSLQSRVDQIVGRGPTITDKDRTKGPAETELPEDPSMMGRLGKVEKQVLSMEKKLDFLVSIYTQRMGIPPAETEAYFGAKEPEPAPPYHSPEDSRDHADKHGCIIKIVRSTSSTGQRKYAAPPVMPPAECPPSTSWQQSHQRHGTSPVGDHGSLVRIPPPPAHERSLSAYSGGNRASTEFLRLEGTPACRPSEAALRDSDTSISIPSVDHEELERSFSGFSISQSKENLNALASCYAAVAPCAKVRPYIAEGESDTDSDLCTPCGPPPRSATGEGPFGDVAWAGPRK
row,SMILES,"thallium flux ratio, lower = inhibition"
1,Cc1cccc(NC(=O)c2cccc(NC(=O)c3ccccc3)c2)c1,0.187
2,Cc1cccc(C(=O)Nc2ccccc2C(=O)Nc2ccccc2)c1,0.171
3,Cc1cccc(C(=O)Nc2cccc(C(=O)Nc3ccccc3)c2)c1,0.18
4,Cc1cccc(NC(=O)c2ccccc2NC(=O)c2ccccc2)c1,0.206
5,Cc1cccc(C(=O)Nc2ccc(C(=O)Nc3ccccc3)cc2)c1,0.198
